Results: ChEMBL document CHEMBL1137011, “Antagonists of the calcium receptor I. Amino alcohol-based parathyroid hormone secretagogues” (J Med Chem, 2009)
Calls of active or inactive are those of the source. The calls are words filed in the database; no cut-off is given here.

Columns and labels:
[1] = target: T1, Extracellular calcium-sensing receptor (Homo sapiens, UniProt P41180); experiment: Binding affinity to human parathyroid calcium receptor 1 expressed in HEK293 4.0-7 cells by radioligand binding assay; assay type: cell-based
T1 sequence (P41180 whole entry): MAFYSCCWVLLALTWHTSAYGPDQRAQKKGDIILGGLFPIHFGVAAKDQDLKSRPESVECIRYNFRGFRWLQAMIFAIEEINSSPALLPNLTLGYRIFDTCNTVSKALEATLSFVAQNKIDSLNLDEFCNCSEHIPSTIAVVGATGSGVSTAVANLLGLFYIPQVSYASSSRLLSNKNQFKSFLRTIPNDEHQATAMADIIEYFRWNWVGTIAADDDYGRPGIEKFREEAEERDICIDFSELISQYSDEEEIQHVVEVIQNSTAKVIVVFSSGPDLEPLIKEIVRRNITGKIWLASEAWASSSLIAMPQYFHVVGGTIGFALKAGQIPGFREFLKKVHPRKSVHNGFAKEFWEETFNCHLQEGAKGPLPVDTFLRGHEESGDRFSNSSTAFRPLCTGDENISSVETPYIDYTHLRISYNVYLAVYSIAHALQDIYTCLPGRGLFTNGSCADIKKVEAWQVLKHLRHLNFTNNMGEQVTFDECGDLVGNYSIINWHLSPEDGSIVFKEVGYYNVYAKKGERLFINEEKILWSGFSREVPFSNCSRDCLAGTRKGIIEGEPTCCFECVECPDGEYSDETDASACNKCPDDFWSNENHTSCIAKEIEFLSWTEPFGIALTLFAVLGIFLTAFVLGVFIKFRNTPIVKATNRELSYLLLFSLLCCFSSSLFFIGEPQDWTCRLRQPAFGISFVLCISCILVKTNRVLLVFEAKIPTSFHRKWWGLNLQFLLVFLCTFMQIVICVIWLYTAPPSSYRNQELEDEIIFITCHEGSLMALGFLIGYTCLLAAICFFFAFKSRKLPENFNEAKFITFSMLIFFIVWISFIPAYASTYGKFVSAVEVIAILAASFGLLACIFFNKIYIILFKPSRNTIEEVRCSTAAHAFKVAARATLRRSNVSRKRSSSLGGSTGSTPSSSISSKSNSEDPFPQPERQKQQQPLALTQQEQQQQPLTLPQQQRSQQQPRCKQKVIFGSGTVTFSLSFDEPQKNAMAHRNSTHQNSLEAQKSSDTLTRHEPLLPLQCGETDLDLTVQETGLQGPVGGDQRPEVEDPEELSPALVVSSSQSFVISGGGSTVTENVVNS
Method in brief: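 Membranes from HEK293 4.0-7 cells stably expressing human CaR (4-10 µg) in 50 mM Tris-HCl pH 7.4, 1 mM EDTA, 3 mM MgCl2, 0.1% gelatin, 10% EtOH. Incubated with 2 nM 3H antagonist or 3H calcimimetic ligand for 30 min at 4 °C, then filtered onto PEI-treated GF/C and counted by scintillation. Nonspecific binding taken with 100-fold excess of unlabeled homologous ligand.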

[2] = Antagonist activity at human calcium receptor 1 expressed in HEK293 4.0-7 cells assessed as inhibition of extracellular calcium-induced increase in intracellular calcium level by FLIPR assay; assay type: functional, cell-based
Method in brief: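 HEK293 cells stably expressing human CaR, seeded 15K cells/well and grown 48 h at 37 °C. Loaded 45 min at 37 °C with Fluo4 (2 µM final) and probenecid (2.5 mM final) in HBSS with 0.75 mM Ca. Compound (top 25 µM final) was added 5 min at room temperature, then EC80 CaCl challenge, with FLIPR fluorescence read for 65 s.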

Cytochrome P450 2D6 = Cytochrome P450 2D6 (Homo sapiens, UniProt P10635); experiment: Binding affinity to CYP2D6; assay type: ADME
Sequence of Cytochrome P450 2D6 (P10635 whole entry): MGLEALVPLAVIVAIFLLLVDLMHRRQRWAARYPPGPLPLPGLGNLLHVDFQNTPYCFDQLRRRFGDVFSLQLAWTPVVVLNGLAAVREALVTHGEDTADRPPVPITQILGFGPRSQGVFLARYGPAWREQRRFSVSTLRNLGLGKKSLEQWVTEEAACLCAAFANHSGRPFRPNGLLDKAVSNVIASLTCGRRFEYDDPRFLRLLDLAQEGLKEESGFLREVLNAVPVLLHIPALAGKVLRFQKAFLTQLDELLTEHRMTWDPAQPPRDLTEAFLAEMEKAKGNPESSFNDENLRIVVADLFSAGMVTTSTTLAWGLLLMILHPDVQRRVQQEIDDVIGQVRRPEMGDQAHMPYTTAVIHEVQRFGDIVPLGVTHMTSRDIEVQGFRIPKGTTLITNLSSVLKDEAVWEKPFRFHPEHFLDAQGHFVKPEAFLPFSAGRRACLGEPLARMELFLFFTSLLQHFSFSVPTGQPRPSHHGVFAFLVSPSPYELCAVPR

[3] = target: Sodium-dependent dopamine transporter (Homo sapiens, UniProt Q01959); experiment: Binding affinity to dopamine transporter
Sequence of Sodium-dependent dopamine transporter (Q01959 whole entry): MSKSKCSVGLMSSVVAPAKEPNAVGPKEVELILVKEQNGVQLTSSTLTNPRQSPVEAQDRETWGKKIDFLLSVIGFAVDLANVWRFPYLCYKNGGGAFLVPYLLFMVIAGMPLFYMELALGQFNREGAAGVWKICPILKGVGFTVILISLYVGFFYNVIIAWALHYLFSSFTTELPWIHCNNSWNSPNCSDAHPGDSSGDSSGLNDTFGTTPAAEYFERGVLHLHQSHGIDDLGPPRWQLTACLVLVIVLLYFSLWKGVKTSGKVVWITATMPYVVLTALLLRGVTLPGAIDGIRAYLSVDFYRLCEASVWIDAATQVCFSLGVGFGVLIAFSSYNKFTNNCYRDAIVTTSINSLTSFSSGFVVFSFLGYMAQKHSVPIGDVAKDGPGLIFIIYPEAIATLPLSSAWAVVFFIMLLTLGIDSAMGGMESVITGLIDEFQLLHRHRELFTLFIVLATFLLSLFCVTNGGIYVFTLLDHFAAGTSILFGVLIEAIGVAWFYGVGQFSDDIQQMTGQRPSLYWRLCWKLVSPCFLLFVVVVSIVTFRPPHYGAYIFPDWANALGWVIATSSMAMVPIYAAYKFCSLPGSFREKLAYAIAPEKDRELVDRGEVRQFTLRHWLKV

[4] = target: Beta-2 adrenergic receptor (Homo sapiens, UniProt P07550); experiment: Binding affinity to beta2 adrenoceptor
Sequence of Beta-2 adrenergic receptor (P07550 whole entry): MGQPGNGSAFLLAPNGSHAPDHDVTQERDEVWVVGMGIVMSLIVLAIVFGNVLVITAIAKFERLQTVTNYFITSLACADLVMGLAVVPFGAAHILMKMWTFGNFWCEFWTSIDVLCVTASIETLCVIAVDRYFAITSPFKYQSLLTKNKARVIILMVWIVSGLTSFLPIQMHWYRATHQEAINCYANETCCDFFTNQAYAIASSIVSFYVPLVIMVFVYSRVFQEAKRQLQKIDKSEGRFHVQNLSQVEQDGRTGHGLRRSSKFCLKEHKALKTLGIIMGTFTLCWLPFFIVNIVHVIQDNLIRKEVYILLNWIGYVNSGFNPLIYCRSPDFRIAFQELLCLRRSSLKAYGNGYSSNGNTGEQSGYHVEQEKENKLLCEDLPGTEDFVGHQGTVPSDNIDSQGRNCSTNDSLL

[5] = target: Sodium-dependent noradrenaline transporter (Homo sapiens, UniProt P23975); experiment: Binding affinity to norepinephrine transporter
Sequence of Sodium-dependent noradrenaline transporter (P23975 whole entry): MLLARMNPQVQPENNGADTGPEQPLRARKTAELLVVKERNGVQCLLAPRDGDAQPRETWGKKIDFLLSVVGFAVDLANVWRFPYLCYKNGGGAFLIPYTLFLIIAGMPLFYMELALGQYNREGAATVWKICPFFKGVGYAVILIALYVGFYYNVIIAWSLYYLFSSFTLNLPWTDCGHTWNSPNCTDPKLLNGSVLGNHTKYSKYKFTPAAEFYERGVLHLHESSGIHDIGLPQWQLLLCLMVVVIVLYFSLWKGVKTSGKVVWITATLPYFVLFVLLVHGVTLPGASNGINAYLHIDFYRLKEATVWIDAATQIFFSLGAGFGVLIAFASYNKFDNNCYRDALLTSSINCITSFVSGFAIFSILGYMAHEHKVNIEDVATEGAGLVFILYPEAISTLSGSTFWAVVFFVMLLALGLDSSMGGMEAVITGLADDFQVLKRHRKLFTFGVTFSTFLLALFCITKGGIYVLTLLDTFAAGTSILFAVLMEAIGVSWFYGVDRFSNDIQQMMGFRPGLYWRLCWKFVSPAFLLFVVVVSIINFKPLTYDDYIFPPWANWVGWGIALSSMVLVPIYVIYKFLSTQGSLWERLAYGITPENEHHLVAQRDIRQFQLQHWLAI

[6] = target: Sodium-dependent serotonin transporter (Homo sapiens, UniProt P31645); experiment: Binding affinity to serotonin transporter
Sequence of Sodium-dependent serotonin transporter (P31645 whole entry): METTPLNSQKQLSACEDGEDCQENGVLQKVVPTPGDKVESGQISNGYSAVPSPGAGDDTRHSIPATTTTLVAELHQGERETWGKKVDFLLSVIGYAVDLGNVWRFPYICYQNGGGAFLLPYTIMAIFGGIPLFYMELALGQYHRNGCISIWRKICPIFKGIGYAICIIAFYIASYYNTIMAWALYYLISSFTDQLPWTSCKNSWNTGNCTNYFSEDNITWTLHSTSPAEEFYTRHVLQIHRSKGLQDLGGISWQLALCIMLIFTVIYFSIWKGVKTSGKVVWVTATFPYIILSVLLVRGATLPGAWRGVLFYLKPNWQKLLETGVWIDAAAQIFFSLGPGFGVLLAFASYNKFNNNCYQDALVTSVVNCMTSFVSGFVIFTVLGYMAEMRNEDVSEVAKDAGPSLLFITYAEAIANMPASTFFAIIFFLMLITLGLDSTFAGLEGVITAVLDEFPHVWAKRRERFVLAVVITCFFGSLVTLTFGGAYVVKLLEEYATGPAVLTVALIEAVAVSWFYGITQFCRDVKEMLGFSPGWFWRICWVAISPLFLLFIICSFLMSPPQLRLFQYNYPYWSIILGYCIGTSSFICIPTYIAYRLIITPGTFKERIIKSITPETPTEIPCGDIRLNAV

[7] = target: Beta-3 adrenergic receptor (Homo sapiens, UniProt P13945); experiment: Binding affinity to beta3 adrenoceptor
Sequence of Beta-3 adrenergic receptor (P13945 whole entry): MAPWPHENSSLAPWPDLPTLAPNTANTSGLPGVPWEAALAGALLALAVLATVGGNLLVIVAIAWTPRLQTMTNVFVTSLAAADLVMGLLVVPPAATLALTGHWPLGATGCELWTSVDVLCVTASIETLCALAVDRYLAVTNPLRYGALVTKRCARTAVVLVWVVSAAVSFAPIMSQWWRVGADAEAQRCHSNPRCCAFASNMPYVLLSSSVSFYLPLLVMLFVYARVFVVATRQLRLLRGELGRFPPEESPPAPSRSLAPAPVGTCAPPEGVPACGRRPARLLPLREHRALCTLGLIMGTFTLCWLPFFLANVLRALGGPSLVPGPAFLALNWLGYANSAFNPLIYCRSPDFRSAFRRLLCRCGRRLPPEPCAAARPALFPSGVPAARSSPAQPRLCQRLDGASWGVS

[8] = target: Beta-1 adrenergic receptor (Homo sapiens, UniProt P08588); experiment: Binding affinity to beta-1 adrenoceptor
Sequence of Beta-1 adrenergic receptor (P08588 whole entry): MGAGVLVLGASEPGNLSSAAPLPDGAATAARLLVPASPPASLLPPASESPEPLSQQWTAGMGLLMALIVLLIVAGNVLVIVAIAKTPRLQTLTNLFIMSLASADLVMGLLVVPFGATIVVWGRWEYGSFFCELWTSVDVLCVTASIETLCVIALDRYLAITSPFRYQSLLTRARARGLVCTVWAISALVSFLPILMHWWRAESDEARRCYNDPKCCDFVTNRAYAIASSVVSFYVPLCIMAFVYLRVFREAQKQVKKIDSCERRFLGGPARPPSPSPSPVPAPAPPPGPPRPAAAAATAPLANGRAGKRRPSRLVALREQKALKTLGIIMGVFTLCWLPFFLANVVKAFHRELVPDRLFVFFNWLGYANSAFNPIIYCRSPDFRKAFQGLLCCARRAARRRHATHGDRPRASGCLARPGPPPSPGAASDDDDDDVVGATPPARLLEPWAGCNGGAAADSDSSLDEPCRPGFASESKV

[9] = target: Voltage-gated inwardly rectifying potassium channel KCNH2 (Homo sapiens, UniProt Q12809); experiment: Binding affinity to human ERG
Sequence of Voltage-gated inwardly rectifying potassium channel KCNH2 (Q12809 whole entry): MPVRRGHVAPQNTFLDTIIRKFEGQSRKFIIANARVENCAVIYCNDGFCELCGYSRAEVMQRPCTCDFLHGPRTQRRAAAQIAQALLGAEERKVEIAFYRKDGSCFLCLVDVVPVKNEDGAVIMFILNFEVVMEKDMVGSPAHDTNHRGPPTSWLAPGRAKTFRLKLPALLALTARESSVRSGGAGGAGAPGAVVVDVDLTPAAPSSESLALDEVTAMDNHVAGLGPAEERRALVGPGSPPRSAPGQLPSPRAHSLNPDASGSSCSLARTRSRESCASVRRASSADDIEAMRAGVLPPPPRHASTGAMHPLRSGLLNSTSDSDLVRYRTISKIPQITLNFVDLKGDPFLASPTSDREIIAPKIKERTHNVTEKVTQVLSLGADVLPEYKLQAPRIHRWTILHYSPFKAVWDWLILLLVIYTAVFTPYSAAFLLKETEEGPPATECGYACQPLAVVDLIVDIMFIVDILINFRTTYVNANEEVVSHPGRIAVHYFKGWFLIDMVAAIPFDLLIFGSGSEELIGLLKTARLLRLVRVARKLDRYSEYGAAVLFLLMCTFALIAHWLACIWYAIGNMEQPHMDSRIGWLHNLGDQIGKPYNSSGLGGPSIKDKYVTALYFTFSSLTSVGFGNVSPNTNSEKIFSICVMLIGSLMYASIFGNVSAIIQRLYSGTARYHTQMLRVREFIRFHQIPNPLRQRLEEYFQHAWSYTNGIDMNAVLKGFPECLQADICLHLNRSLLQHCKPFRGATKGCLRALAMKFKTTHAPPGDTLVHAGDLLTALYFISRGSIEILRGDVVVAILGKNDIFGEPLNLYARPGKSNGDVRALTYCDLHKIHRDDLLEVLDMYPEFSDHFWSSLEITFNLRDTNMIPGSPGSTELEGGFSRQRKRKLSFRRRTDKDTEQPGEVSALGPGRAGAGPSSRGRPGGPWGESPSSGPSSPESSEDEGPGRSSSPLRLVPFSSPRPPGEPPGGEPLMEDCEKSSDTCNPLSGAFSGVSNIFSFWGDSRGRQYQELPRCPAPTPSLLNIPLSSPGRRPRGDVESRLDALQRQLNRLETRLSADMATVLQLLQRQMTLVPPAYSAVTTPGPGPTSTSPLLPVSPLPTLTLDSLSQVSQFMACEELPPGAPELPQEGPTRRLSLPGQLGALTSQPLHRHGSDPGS

Rattus norvegicus [10] = experiment: Increase of bone mass in ovariectomized postmenopausal osteoporosis Sprague-Dawley rat model at 5 ug/kg, po for 5 weeks; assay type: functional, organism-based
Rattus norvegicus [11] = species: Rattus norvegicus; experiment: Clearance in rat; assay type: ADME, organism-based; conditions: in vivo
[12] = Volume of distribution in rat; assay type: ADME, organism-based; conditions: in vivo
[13] = Half life in rat; assay type: ADME, organism-based; conditions: in vivo
Rattus norvegicus [14] = experiment: Increase of bone mass in 17-beta-estradiol-treated ovariectomized postmenopausal osteoporosis Sprague-Dawley rat model at 100 umol/kg, po for 5 weeks; assay type: functional, organism-based
[15] = Increase in parathyroid hormone release in bovine parathyroid cells; assay type: functional, cell-based; conditions: Bos taurus
[16] = Oral bioavailability in rat; assay type: ADME, organism-based; conditions: in vivo
Rattus norvegicus [17] = experiment: Increase in plasma parathyroid hormone level in normal conscious rat at 10 umol/kg, iv by immunoradiometric assay; assay type: functional, organism-based
Method in brief: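 Normal conscious rats were given a single iv injection of 10 µmol/kg. Plasma PTH was measured over time by rat PTH(1-34) immunoradiometric assay, n = 6/group, mean ± SE.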

Rattus norvegicus [18] = experiment: Increase of new bone formation in ovariectomized postmenopausal osteoporosis Sprague-Dawley rat model at 100 umol/kg, po for 5 weeks; assay type: functional, organism-based
Rattus norvegicus [19] = experiment: Effect on net increase in bone mass in ovariectomized postmenopausal osteoporosis Sprague-Dawley rat model at 100 umol/kg, po for 5 weeks; assay type: functional, organism-based
Rattus norvegicus [20] = experiment: Increase of resorption of old bone in ovariectomized postmenopausal osteoporosis Sprague-Dawley rat model at 100 umol/kg, po for 5 weeks; assay type: functional, organism-based
[21] = Volume of distribution in human; assay type: ADME, organism-based; conditions: in vivo
[22] = Clearance in women; assay type: ADME, organism-based; conditions: female, human, in vivo
[23] = Tmax in human; assay type: ADME, organism-based; conditions: in vivo
[24] = Clearance in men; assay type: ADME, organism-based; conditions: male, human, in vivo

COc1ccc(CC(C)NCC(O)COc2ccccc2)cc1 (racemic)
IC50 [1]: > 10000 nM
IC50 [2]: > 100000 nM

COc1ccc(CCNCC(O)COc2ccccc2)cc1 (racemic)
IC50 [1]: > 10000 nM
IC50 [2]: > 100000 nM

COc1ccc(CC(C)(C)NCC(O)COc2ccccc2OC)cc1 (racemic)
IC50 [1]: 3500 nM
IC50 [2]: 15600 nM

COc1ccc(CC(C)(C)NCC(COc2cccc(Cl)c2Cl)OC)cc1 (racemic)
IC50 [1]: 950 nM
IC50 [2]: > 3000 nM

COc1ccc(CC(C)(C)NCC(O)COc2ccc3ccccc3c2)cc1 (racemic)
IC50 [1]: 1300 nM
IC50 [2]: 1400 nM

CCCCOCC(O)CNC(C)(C)Cc1ccc(OC)cc1 (racemic)
IC50 [1]: 3200 nM
IC50 [2]: 2200 nM

COc1ccc(CC(C)(C)NCC(O)COc2ccccc2C#N)cc1 (racemic)
IC50 (Cytochrome P450 2D6): 36 nM
IC50 [3]: 300 nM
IC50 [4]: 21 nM
IC50 [5]: 300 nM
IC50 [6]: 21 nM
IC50 [1]: 140 nM
EC50 ([7]; read-out: EC50): 20 nM
IC50 [2]: 45 nM
EC50 [8]: Not Active

COc1ccc(CC(C)(C)NC[C@H](O)COc2cccc3[nH]c(=O)[nH]c23)cc1
IC50 [9]: 11.8 µM
IC50 (Cytochrome P450 2D6): 1260 nM
IC50 [3]: 1200 nM
IC50 [4]: 1.3 nM
IC50 [5]: 600 nM
IC50 [6]: 61 nM
IC50 [1]: 31800 nM
EC50 ([7]; read-out: EC50): 7 nM
IC50 [2]: 11000 nM
EC50 ([8]; read-out: EC50): 3 nM

CC(C)(Cc1ccccc1)NCC(O)COc1ccccc1 (racemic)
IC50 [2]: 2300 nM

COc1ccc(CC(C)(C)NC[C@H](O)COc2cccc(Cl)c2Cl)cc1
IC50 [4]: 1 nM
IC50 [1]: 300 nM
EC50 ([7]; read-out: EC50): 200 nM
IC50 [2]: 340 nM

COc1ccc(CCC(C)(C)NCC(O)COc2ccccc2)cc1 (racemic)
IC50 [1]: 2780 nM
IC50 [2]: 13000 nM

COc1ccc(CC(C)(C)NCC(O)COC(C)C)cc1 (racemic)
IC50 [1]: 10000 nM
IC50 [2]: 6400 nM

CC(C)(Cc1ccc2ccccc2c1)NC[C@@H](O)COc1cccc(Cl)c1C#N.Cl
IC50 [9]: 3 µM
Activity (Rattus norvegicus [10]): Active
clearance (Rattus norvegicus [11]): 74 mL/min/kg
IC50 (Cytochrome P450 2D6): 45 nM
Vd [12]: 11 L/kg
half-life [13]: 120 min
IC50 [3]: 200 nM
IC50 [4]: 4300 nM
IC50 [5]: 200 nM
IC50 [6]: 2 nM
Activity (Rattus norvegicus [14]): Active
IC50 [1]: 3 nM
EC50 [15]: 41 nM
bioavailability [16]: 11%
Activity (Rattus norvegicus [17]): Active
Activity (Rattus norvegicus [18]): Active
Activity (Rattus norvegicus [19]): Active
Activity (Rattus norvegicus [20]): Active
EC50 [7]: Not Active
IC50 [2]: 43 nM
EC50 [8]: Not Active

COc1ccc(CC(C)(C)NCC(O)COc2cccc(Cl)c2)cc1 (racemic)
IC50 [1]: 1000 nM
IC50 [2]: 470 nM

COc1ccc(CC(C)(C)NC[C@@H](O)COc2cccc(Cl)c2Cl)cc1
IC50 [4]: 300 nM
IC50 [1]: 68 nM
EC50 [7]: Not Active
IC50 [2]: 38 nM

CCCOCC(O)CNC(C)(C)Cc1ccc(OC)cc1 (racemic)
IC50 [1]: 7000 nM
IC50 [2]: 16000 nM

COc1ccc(CC(C)(C)NCCCOc2cccc(Cl)c2Cl)cc1
IC50 [1]: 930 nM
IC50 [2]: 2500 nM

COc1ccc(C(C)(C)NCC(O)COc2ccccc2)cc1 (racemic)
IC50 [1]: > 10000 nM
IC50 [2]: > 100000 nM

COc1ccc(C(C)(C)CNCC(O)COc2ccccc2)cc1 (racemic)
IC50 [1]: > 10000 nM
IC50 [2]: > 100000 nM

COc1ccc(CC(C)(C)NCC(O)COc2cccc(Cl)c2Cl)cc1 (racemic)
IC50 [4]: 21 nM
IC50 [1]: 200 nM
EC50 ([7]; read-out: EC50): 200 nM
IC50 [2]: 45 nM

COc1ccc(CC(C)(C)NCC(O)COc2ccccc2Cl)cc1 (racemic)
IC50 [1]: 1000 nM
IC50 [2]: 490 nM

COc1ccc(CC(C)(C)NCC(O)COc2ccccc2)cc1 (racemic)
IC50 [1]: 2300 nM
IC50 [2]: 2300 nM

CC[C@H](C)[C@H](NC(=O)[C@H](CCC(=O)O)NC(=O)[C@H](CO)NC(=O)[C@@H](NC(=O)[C@@H](N)CO)C(C)C)C(=O)N[C@@H](CCC(N)=O)C(=O)N[C@@H](CC(C)C)C(=O)N[C@@H](CCSC)C(=O)N[C@@H](Cc1cnc[nH]1)C(=O)N[C@@H](CC(N)=O)C(=O)N[C@@H](CC(C)C)C(=O)NCC(=O)N[C@@H](CCCCN)C(=O)N[C@@H](Cc1cnc[nH]1)C(=O)N[C@@H](CC(C)C)C(=O)N[C@@H](CC(N)=O)C(=O)N[C@@H](CO)C(=O)N[C@@H](CCSC)C(=O)N[C@@H](CCC(=O)O)C(=O)N[C@@H](CCCN=C(N)N)C(=O)N[C@H](C(=O)N[C@@H](CCC(=O)O)C(=O)N[C@@H](Cc1c[nH]c2ccccc12)C(=O)N[C@@H](CC(C)C)C(=O)N[C@@H](CCCN=C(N)N)C(=O)N[C@@H](CCCCN)C(=O)N[C@@H](CCCCN)C(=O)N[C@@H](CC(C)C)C(=O)N[C@@H](CCC(N)=O)C(=O)N[C@@H](CC(=O)O)C(=O)N[C@H](C(=O)N[C@@H](Cc1cnc[nH]1)C(=O)N[C@@H](CC(N)=O)C(=O)N[C@@H](Cc1ccccc1)C(=O)O)C(C)C)C(C)C [TERIPARATIDE]
Vd [21]: 0.12 L/kg
clearance [22]: 1030 mL/min
Tmax [23]: ≤ 30 min
clearance [24]: 1570 mL/min

COc1ccc(CC(C)(C)N(C)CC(O)COc2cccc(Cl)c2Cl)cc1 (racemic)
IC50 [1]: 2300 nM
IC50 [2]: > 3000 nM

COc1ccc(CC(C)(C)NCC(O)COc2cccc(Cl)c2C#N)cc1 (racemic)
IC50 [9]: 3.6 µM
IC50 (Cytochrome P450 2D6): 76 nM
IC50 [3]: 1100 nM
IC50 [4]: 23 nM
IC50 [5]: 1000 nM
IC50 [6]: 34 nM
IC50 [1]: 70 nM
EC50 [7]: Not Active
IC50 [2]: 38 nM
EC50 [8]: Not Active
